According to ChEMBL document CHEMBL3286348, “Undecaprenyl diphosphate synthase inhibitors: antibacterial drug leads” (J Med Chem, 2014):
≈ marks a conversion by molar mass, not a printed value.

Experiments:
Escherichia coli [1] = test: Antibacterial activity against Escherichia coli MC4100 after 16 hrs by microbroth dilution method; assay type: functional; conditions: MC4100, 16 h
Procedure, shortened: (§1)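 Stationary-phase cultures grown in LB broth at 37 °C, adjusted to OD600 0.016 in LB, then added to 96-well plates. 2-fold dilutions from 0.25 to 64 μg mL–1, with kanamycin (1–32 μg mL–1) and DMSO as controls. Incubated covered at 37 °C for 16 h with shaking. MIC taken as the lowest concentration suppressing at least 99% of growth, judged by turbidity.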

Bacillus anthracis [2] = test: Antibacterial activity against Bacillus anthracis Sterne after 16 hrs by microbroth dilution method; assay type: functional
[3] = Inhibition of Staphylococcus aureus UPPS-mediated condensation of FPP with IPP by spectrophotometric analysis
Procedure, shortened: (§2)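 Continuous spectrophotometric assay of FPP + IPP condensation by purified recombinant UPPS (EcUPPS or SaUPPS): 350 μM IPP, 35 μM FPP, 400 μM MESG to follow PPi release, 20 mM Tris·HCl pH 7.5, 0.01% v/v Triton X-100, 1 mM MgCl2.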

Escherichia coli [4] = test: Antibacterial activity against Escherichia coli ATCC 29425 after 3 hrs by MTT assay; assay type: functional, organism-based; conditions: ATCC 29425, 3 h
Procedure, shortened: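 Overnight (16 h) culture diluted 50-fold into LB, grown to OD600 ∼0.4, then diluted 500-fold and plated. Compound 2-fold serial dilutions from 0.3 mM; 3 h at 37 °C to mid-exponential phase. Viability read by MTT (2–4 h, then detergent 2 h at 23 °C in dark), absorbance 570 nm. IC50 by nonlinear regression, mean of two independent experiments.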

Bacillus subtilis [5] = test: Antibacterial activity against Bacillus subtilis subsp. subtilis ATCC 6051 after 12 to 16 hrs by broth dilution method; assay type: functional, organism-based
Procedure, shortened: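 Microbroth dilution: 16 h LB culture diluted 50-fold, grown to OD600 ∼0.4, diluted 500-fold into LB and plated. Compound serially diluted from 0.5 mM; incubation 12–16 h at 37 °C; growth read as absorbance at 570 nm. IC50 by nonlinear regression, averaged over two independent experiments.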

[6] = Inhibition of Escherichia coli UPPS-mediated condensation of FPP with IPP by spectrophotometric analysis; procedure, shortened: as §2
Listeria monocytogenes = test: Antibacterial activity against Listeria monocytogenes 4b F2365 after 16 hrs by microbroth dilution method; assay type: functional; conditions: 4b F2365, 16 h
Procedure, shortened: (§3)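 Stationary-phase cultures grown in brain–heart infusion medium at 37 °C, adjusted to OD600 0.016 in BHI, then plated. 2-fold dilutions from 0.25 to 64 μg mL–1 with DMSO as vehicle control. Kanamycin (1–32 μg mL–1) was the control for L. monocytogenes and gentamycin (1–64 μg mL–1) for S. aureus and E. faecalis. Incubated covered at 37 °C for 16 h with shaking. MIC was the concentration giving at least 99% growth suppression by turbidity.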

Staphylococcus aureus = test: Antibacterial activity against methicillin-resistant Staphylococcus aureus USA300 after 16 hrs by microbroth dilution method; assay type: functional; conditions: USA300, 16 h; procedure, shortened: as §3
Bacillus subtilis [7] = test: Antibacterial activity against Bacillus subtilis 168 after 16 hrs by microbroth dilution method; assay type: functional; conditions: subsp. subtilis str. 168, 16 h; procedure, shortened: as §1
Saccharomyces cerevisiae = test: Toxicity in Saccharomyces cerevisiae ATCC 208352 after 36 hrs by broth dilution method; assay type: organism-based; conditions: ATCC 208352, 36 h
Procedure, shortened: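 Yeast growth inhibition run in YPD medium: inoculum prepared by 50-fold dilution, growth to OD600 ∼0.4, then 500-fold dilution. Compound serially diluted from 0.5 mM; plates held 36 h at 37 °C; absorbance at 570 nm. IC50 by nonlinear regression, mean of two independent experiments.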

Pseudomonas putida = test: Antibacterial activity against Pseudomonas putida after 16 hrs by microbroth dilution method; assay type: functional; procedure, shortened: as §1
Enterococcus faecalis [8] = test: Antibacterial activity against vancomycin-resistant Enterococcus faecalis U503 after 16 hrs by microbroth dilution method; assay type: functional; conditions: U503, 16 h; procedure, shortened: as §3
Enterococcus faecalis [9] = test: Antibacterial activity against vancomycin-resistant Enterococcus faecalis U503 after 16 hrs by microbroth dilution method in presence of vancomycin; assay type: functional; conditions: U503, 16 h
Bacillus anthracis [10] = test: Antibacterial activity against Bacillus anthracis Sterne after 16 hrs by microbroth dilution method in presence of ampicillin; assay type: functional

SMILES: O=C(O)CCN1C(=O)/C(=C/c2ccc(-c3ccc(Cl)cc3Cl)o2)SC1=S
- MIC (Escherichia coli [1]): > 64 µg/mL
- MIC (Bacillus anthracis [2]): 0.25 µg/mL (≈ 0.584 µM)
- IC50 [3]: 2.4 µM
- IC50 (Escherichia coli [4]): > 200 µM
- IC50 (Bacillus subtilis [5]): 0.43 µM
- IC50 [6]: 2.1 µM
- MIC (Listeria monocytogenes): 0.125 µg/mL (≈ 0.292 µM)
- MIC (Staphylococcus aureus): 4 µg/mL (≈ 9.34 µM)
- MIC (Bacillus subtilis [7]): 0.125 µg/mL (≈ 0.292 µM)
- IC50 (Saccharomyces cerevisiae): 180 µM
- MIC (Pseudomonas putida): > 64 µg/mL
- MIC (Enterococcus faecalis [8]): 4 µg/mL (≈ 9.34 µM)

SMILES: CN1C(=O)/C(=C/c2ccc(-c3cc(Cl)ccc3Cl)o2)SC1=S
- IC50 [3]: > 200 µM
- IC50 (Escherichia coli [4]): > 200 µM
- IC50 (Bacillus subtilis [5]): > 200 µM
- IC50 [6]: > 200 µM
- IC50 (Saccharomyces cerevisiae): > 200 µM

SMILES: O=C1/C(=C\c2cccc(O)c2O)SC(=S)N1Cc1ccco1
- IC50 [3]: 5.3 µM
- IC50 (Escherichia coli [4]): > 200 µM
- IC50 (Bacillus subtilis [5]): > 200 µM
- IC50 [6]: > 100 µM
- IC50 (Saccharomyces cerevisiae): > 200 µM

SMILES: CC1=CC(=O)/C(=C\N2C(=O)/C(=C/c3cccc(O)c3)SC2=S)C(=O)O1
- IC50 [3]: > 100 µM
- IC50 (Escherichia coli [4]): > 200 µM
- IC50 (Bacillus subtilis [5]): > 200 µM
- IC50 [6]: > 100 µM
- IC50 (Saccharomyces cerevisiae): > 200 µM

SMILES: CCOc1cc(/C=C2\SC(=S)N(c3ccc(F)cc3)C2=O)ccc1O
- IC50 [3]: 150 µM
- IC50 (Escherichia coli [4]): > 200 µM
- IC50 (Bacillus subtilis [5]): > 200 µM
- IC50 [6]: 41 µM
- IC50 (Saccharomyces cerevisiae): > 200 µM

SMILES: Cc1ccc(-c2ccc(/C=C3\SC(=S)N(CCCC(=O)O)C3=O)o2)c([N+](=O)[O-])c1
- IC50 [3]: 5.7 µM
- IC50 (Escherichia coli [4]): > 200 µM
- IC50 (Bacillus subtilis [5]): 3.2 µM
- IC50 [6]: > 100 µM
- IC50 (Saccharomyces cerevisiae): > 200 µM

SMILES: CC(=O)c1ccc(-c2ccc(/C=C3\SC(=S)N(c4ccccc4)C3=O)o2)cc1
- IC50 [3]: 32 µM
- IC50 (Escherichia coli [4]): > 200 µM
- IC50 (Bacillus subtilis [5]): > 200 µM
- IC50 [6]: 85 µM
- IC50 (Saccharomyces cerevisiae): > 200 µM

SMILES: CN(C)c1ccc(/C=C2\SC(=S)N(Cc3ccco3)C2=O)cc1
- IC50 [3]: > 100 µM
- IC50 (Escherichia coli [4]): > 200 µM
- IC50 (Bacillus subtilis [5]): > 200 µM
- IC50 [6]: > 100 µM
- IC50 (Saccharomyces cerevisiae): > 200 µM

SMILES: CCN1C(=O)/C(=C/c2ccc(OC)cc2)SC1=S
- IC50 [3]: > 100 µM
- IC50 (Escherichia coli [4]): > 200 µM
- IC50 (Bacillus subtilis [5]): > 200 µM
- IC50 [6]: > 100 µM
- IC50 (Saccharomyces cerevisiae): > 200 µM

SMILES: CCN1C(=O)/C(=C/c2ccc(OCC(=O)O)cc2)SC1=S
- IC50 [3]: > 100 µM
- IC50 (Escherichia coli [4]): > 200 µM
- IC50 (Bacillus subtilis [5]): > 200 µM
- IC50 [6]: > 100 µM
- IC50 (Saccharomyces cerevisiae): > 200 µM

SMILES: O=C(O)CCCCCN1C(=O)/C(=C/c2ccc(-c3cc(Cl)ccc3Cl)o2)SC1=S
- IC50 [3]: 3.8 µM
- IC50 (Escherichia coli [4]): > 200 µM
- IC50 (Bacillus subtilis [5]): 5.6 µM
- IC50 [6]: > 100 µM
- IC50 (Saccharomyces cerevisiae): > 200 µM

SMILES: COc1cccc(/C=C2\SC(=S)N(Cc3ccco3)C2=O)c1OC
- IC50 [3]: > 100 µM
- IC50 (Escherichia coli [4]): > 200 µM
- IC50 (Bacillus subtilis [5]): > 200 µM
- IC50 [6]: > 100 µM
- IC50 (Saccharomyces cerevisiae): > 200 µM

SMILES: CCOc1cccc(/C=C2\SC(=S)N(Cc3ccco3)C2=O)c1O
- IC50 [3]: > 100 µM
- IC50 (Escherichia coli [4]): > 200 µM
- IC50 (Bacillus subtilis [5]): > 200 µM
- IC50 [6]: > 100 µM
- IC50 (Saccharomyces cerevisiae): > 200 µM

SMILES: O=C(O)c1ccc(N2C(=O)/C(=C/c3ccc(Br)cc3)SC2=S)cc1
- IC50 [3]: 170 µM
- IC50 (Escherichia coli [4]): > 200 µM
- IC50 (Bacillus subtilis [5]): > 200 µM
- IC50 [6]: > 200 µM
- IC50 (Saccharomyces cerevisiae): > 200 µM

SMILES: CCOc1cc(/C=C2\SC(=S)N(c3cccc(F)c3)C2=O)ccc1OC(=O)c1cccs1
- IC50 [3]: > 200 µM
- IC50 (Escherichia coli [4]): > 200 µM
- IC50 (Bacillus subtilis [5]): > 200 µM
- IC50 [6]: > 200 µM
- IC50 (Saccharomyces cerevisiae): > 200 µM

SMILES: Cc1cc(Cl)ccc1-c1ccc(/C=C2\SC(=S)N(CC(=O)O)C2=O)o1
- MIC (Escherichia coli [1]): > 64 µg/mL
- MIC (Bacillus anthracis [2]): 1 µg/mL (≈ 2.54 µM)
- IC50 (Escherichia coli [4]): > 200 µM
- IC50 (Bacillus subtilis [5]): 2.9 µM
- MIC (Enterococcus faecalis [9]): 1.78 µg/mL
- IC50 [6]: 260 µM
- MIC (Listeria monocytogenes): 4 µg/mL (≈ 10.2 µM)
- MIC (Staphylococcus aureus): 8 µg/mL (≈ 20.3 µM)
- MIC (Bacillus anthracis [10]): 1.24 µg/mL
- IC50 (Saccharomyces cerevisiae): > 200 µM
- MIC (Pseudomonas putida): > 64 µg/mL
- MIC (Enterococcus faecalis [8]): 1 µg/mL (≈ 2.54 µM)

SMILES: O=C1/C(=C/c2ccc(Cl)cc2Cl)SC(=S)N1Cc1ccco1
- IC50 [3]: > 100 µM
- IC50 (Escherichia coli [4]): > 200 µM
- IC50 (Bacillus subtilis [5]): > 200 µM
- IC50 [6]: > 100 µM
- IC50 (Saccharomyces cerevisiae): > 200 µM
